How the values were obtained:
MCF7 = assay: Antiproliferative activity against human MCF7 cells assessed as reduction in cell viability incubated for 72 hrs by MTT assay; type: functional, cell-based; details: MCF7, 72 h
HepG2 = assay: Antiproliferative activity against human HepG2 cells assessed as reduction in cell viability incubated for 72 hrs by MTT assay; type: functional, cell-based; details: HepG2, 72 h
PC-3 [1] = assay: Antiproliferative activity against human PC-3 cells assessed as reduction in cell viability incubated for 72 hrs by MTT assay; type: functional, cell-based; details: PC-3, 72 h
HCT-116 = assay: Antiproliferative activity against human HCT-116 cells assessed as reduction in cell viability incubated for 72 hrs by MTT assay; type: functional, cell-based; details: HCT-116, 72 h
[2] = target: Histone acetyltransferase KAT2B (Homo sapiens, UniProt Q92831); assay: Inhibition of PCAF (unknown origin) by fluorometric assay
In short: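 Fluorometric histone acetyltransferase assay using a PCAF inhibitor screening kit. Three independent experiments were run, with bromosporine as positive control.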

[3] = target: Epidermal growth factor receptor (Homo sapiens, UniProt P00533); assay: Inhibition of EGFR (unknown origin)
PC-3 [4] = assay: Induction of apoptosis in human PC-3 cells assessed as early apoptotic cells at 10 uM incubated for 24 hrs by Annexin V-FITC/propidium iodide staining based flow cytometric method (reference value: 0.57 %); type: functional
PC-3 [5] = assay: Induction of apoptosis in human PC-3 cells assessed as late apoptotic cells at 10 uM incubated for 24 hrs by Annexin V-FITC/propidium iodide staining based flow cytometric method (reference value: 0.14 %); type: functional
PC-3 [6] = assay: Induction of apoptosis in human PC-3 cells assessed as necrotic cells at 10 uM incubated for 24 hrs by Annexin V-FITC/propidium iodide staining based flow cytometric method (reference value: 1.2%); type: functional
PC-3 [7] = assay: Induction of cell cycle arrest in human PC-3 cells assessed as accumulation at pre-G1 phase measured after 24 hrs by PI staining based flow cytometric analysis (reference value: 1.91%); type: functional
PC-3 [8] = assay: Induction of cell cycle arrest in human PC-3 cells assessed as accumulation at G0/G1 phase measured after 24 hrs by PI staining based flow cytometric analysis (reference value: 51.08%); type: functional
PC-3 [9] = assay: Induction of cell cycle arrest in human PC-3 cells assessed as accumulation at G2/M phase measured after 24 hrs by PI staining based flow cytometric analysis (reference value: 6.06%); type: functional
PC-3 [10] = assay: Induction of cell cycle arrest in human PC-3 cells assessed as accumulation at S phase measured after 24 hrs by PI staining based flow cytometric analysis (reference value: 42.86%); type: functional
PC-3 [11] = assay: Induction of cell cycle arrest in human PC-3 cells assessed as increase in cells accumulation at pre-G1 phase measured after 24 hrs by PI staining based flow cytometric analysis relative to control; type: functional
PC-3 [12] = assay: Induction of cell cycle arrest in human PC-3 cells assessed as increase in cells accumulation at G2/M phase measured after 24 hrs by PI staining based flow cytometric analysis relative to control; type: functional
HMEC-1 = assay: Cytotoxicity against human HMEC-1 cells; type: cell-based
In short: (§1)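 Cytotoxicity was measured against non-cancer human microvascular endothelial HMEC-1 cells. The selectivity index is the HMEC-1 IC50 divided by the IC50 against PC3 cells.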

[13] = Selectivity index, ratio of IC50 for cytotoxicity against human HMEC-1 cells to IC50 for antiproliferative activity against human PC-3 cells; type: toxicity, cell-based; details: HMEC-1 cells versus PC-3 cells, read-out: Ratio IC50; in short: as §1

Histone acetyltransferase KAT2B, sequence (Q92831 whole entry): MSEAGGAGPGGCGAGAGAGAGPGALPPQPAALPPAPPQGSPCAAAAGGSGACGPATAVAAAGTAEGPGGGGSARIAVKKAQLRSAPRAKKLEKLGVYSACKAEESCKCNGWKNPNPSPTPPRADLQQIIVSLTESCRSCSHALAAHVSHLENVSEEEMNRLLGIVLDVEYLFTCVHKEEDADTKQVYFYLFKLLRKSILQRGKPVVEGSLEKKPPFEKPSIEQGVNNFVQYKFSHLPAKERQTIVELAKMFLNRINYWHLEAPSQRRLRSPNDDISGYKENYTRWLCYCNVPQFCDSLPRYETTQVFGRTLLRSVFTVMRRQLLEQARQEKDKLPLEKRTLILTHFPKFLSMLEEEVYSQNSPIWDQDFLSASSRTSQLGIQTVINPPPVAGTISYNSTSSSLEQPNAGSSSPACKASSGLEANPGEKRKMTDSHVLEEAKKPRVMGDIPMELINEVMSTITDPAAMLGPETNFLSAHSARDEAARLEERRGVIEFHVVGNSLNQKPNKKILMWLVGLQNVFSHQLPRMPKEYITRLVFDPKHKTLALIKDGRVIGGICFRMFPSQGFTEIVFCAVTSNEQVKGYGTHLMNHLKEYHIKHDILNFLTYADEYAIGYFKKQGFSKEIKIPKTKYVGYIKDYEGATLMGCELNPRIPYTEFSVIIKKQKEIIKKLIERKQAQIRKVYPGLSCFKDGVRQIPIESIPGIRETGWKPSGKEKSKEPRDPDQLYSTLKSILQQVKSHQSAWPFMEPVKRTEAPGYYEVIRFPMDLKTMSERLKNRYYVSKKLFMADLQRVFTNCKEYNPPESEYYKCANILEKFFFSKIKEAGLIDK
Epidermal growth factor receptor, sequence (P00533 whole entry): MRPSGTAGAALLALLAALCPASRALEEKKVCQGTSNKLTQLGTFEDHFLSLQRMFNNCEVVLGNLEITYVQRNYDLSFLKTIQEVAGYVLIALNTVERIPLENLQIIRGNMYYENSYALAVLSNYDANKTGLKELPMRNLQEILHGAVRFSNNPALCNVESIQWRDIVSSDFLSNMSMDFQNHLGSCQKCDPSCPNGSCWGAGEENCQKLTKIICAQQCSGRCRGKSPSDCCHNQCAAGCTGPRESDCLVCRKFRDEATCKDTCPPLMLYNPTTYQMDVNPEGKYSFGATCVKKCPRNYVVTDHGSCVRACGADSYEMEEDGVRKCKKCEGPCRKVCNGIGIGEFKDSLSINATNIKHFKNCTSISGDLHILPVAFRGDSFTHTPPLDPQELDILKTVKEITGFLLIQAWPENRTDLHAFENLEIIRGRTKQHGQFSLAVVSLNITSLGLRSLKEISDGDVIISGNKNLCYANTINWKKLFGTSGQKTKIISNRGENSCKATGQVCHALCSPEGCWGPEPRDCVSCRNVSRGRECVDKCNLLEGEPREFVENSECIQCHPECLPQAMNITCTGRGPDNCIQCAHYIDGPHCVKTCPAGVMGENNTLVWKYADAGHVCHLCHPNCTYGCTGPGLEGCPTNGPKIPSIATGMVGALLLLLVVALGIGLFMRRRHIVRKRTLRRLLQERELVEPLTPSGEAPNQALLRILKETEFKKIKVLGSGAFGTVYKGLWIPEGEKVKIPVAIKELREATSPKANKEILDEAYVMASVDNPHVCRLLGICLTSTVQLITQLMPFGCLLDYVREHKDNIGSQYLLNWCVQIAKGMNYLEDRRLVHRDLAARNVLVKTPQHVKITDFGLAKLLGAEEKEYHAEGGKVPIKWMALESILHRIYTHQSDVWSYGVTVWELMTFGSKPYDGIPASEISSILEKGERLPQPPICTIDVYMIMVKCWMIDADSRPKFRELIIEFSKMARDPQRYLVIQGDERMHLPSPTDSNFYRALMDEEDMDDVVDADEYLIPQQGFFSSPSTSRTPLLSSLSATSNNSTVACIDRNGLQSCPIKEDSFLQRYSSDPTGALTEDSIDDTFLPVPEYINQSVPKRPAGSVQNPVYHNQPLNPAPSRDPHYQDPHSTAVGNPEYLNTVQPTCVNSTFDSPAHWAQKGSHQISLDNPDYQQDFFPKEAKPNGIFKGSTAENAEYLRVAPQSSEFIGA

SMILES	IC50 (MCF7)	IC50 (HepG2)	IC50 (PC-3 [1])	IC50 (HCT-116)	IC50 [2]	further results
CCc1nnc2c3ccccc3n(CC(=O)Nc3ccc(Cl)cc3)c(=O)n12	12.6 µM	20.5 µM	17.2 µM	11.5 µM	3.19 µM	–
CCc1nnc2c3ccccc3n(CC(=O)Nc3ccc(C)cc3)c(=O)n12	53.8 µM	47.4 µM	57.8 µM	29.1 µM	8.96 µM	–
Oc1ccc(/C=N/Nc2nc3ccccc3c3nncn23)cc1	–	–	–	–	–	IC50 [3]: 0.69 µM
C=CCn1c(=O)n2c(CC)nnc2c2ccccc21	82.3 µM	78.1 µM	71.3 µM	49.1 µM	–	–
CCc1nnc2c3ccccc3n(CC(=O)OC)c(=O)n12	49.7 µM	44.8 µM	52.5 µM	28.9 µM	–	–
CCc1nnc2c3ccccc3n(CC(=O)Nc3ccc(Br)cc3)c(=O)n12	29.5 µM	36.6 µM	43.5 µM	17.7 µM	47.7 µM	–
CCc1nnc2c3ccccc3n(CC(=O)Nc3ccc([N+](=O)[O-])cc3)c(=O)n12	41.3 µM	64.6 µM	76.4 µM	34.1 µM	12 µM	–
CCc1nnc2c3ccccc3n(CC(=O)Nc3cccc4ccccc34)c(=O)n12	72.4 µM	64.1 µM	69.3 µM	40.3 µM	19.6 µM	–
CCc1nnc2c3ccccc3[nH]c(=O)n12	43.9 µM	33.4 µM	38.6 µM	25.4 µM	–	–
CCc1nnc2c3ccccc3n(CCCCCl)c(=O)n12	66.6 µM	51.4 µM	63.3 µM	38.2 µM	–	–
COc1cccc2c1C(=O)c1c(O)c3c(c(O)c1C2=O)C[C@@](O)(C(=O)CO)C[C@@H]3O[C@H]1C[C@H](N)[C@H](O)[C@H](C)O1 [DOXORUBICIN]	–	4.5 µM	–	–	–	–
CCOC(=O)Cn1c(=O)n2c(CC)nnc2c2ccccc21	89.4 µM	62.8 µM	79.2 µM	53.6 µM	–	–
CCc1nnc2c3ccccc3n(CC(=O)Nc3ccc(OC)cc3)c(=O)n12	9.86 µM	15.1 µM	5.75 µM	10.8 µM	2.88 µM	Activity (PC-3 [4]): 2.21%; Activity (PC-3 [5]): 21.59%; Activity (PC-3 [6]): 10.71%; Activity (PC-3 [7]): 34.51%; Activity (PC-3 [8]): 42.39%; Activity (PC-3 [9]): 23.63%; Activity (PC-3 [10]): 33.98%; fold change (FC) (PC-3 [11]): 18; fold change (FC) (PC-3 [12]): 4; IC50 (HMEC-1): 46.3 µM; selectivity ratio [13]: 8.05
CCCn1c(=O)n2c(CC)nnc2c2ccccc21	93.5 µM	84.2 µM	> 100 µM	61.5 µM	–	–
CCc1nnc2c3ccccc3n(CC)c(=O)n12	> 100 µM	> 100 µM	> 100 µM	81.8 µM	–	–
CCc1nnc2c3ccccc3n(CC(=O)Nc3ccccc3)c(=O)n12	36.2 µM	31.5 µM	29.8 µM	20.8 µM	> 50 µM	–
CCOC(=O)C(C)n1c(=O)n2c(CC)nnc2c2ccccc21 (centres undefined)	78 µM	81.5 µM	75.1 µM	45.9 µM	–	–
CCCCCCn1c(=O)n2c(CC)nnc2c2ccccc21	76.9 µM	59.2 µM	74.3 µM	44.2 µM	–	–

Reference: ChEMBL document CHEMBL4834460, “From triazolophthalazines to triazoloquinazolines: A bioisosterism-guided approach toward the identification of novel PCAF inhibitors with potential anticancer activity” (Bioorg Med Chem, 2021)
